Experimental data from different studies.
Lines come from different studies, so protocols differ.
Cell line: U-87 MG
Read-out: cell growth or viability

| Compound | test | conditions | measurement | value |
| --- | --- | --- | --- | --- |
| Fc1ccc2[nH]cc(CNCC3(N4CCC(F)C4)COC3)c2c1 (centres unmarked) | – | 30 µM, 48 h | viability | 94.6% |
| CCN(CC)C(=O)c1ncn2c(=O)n(C)nnc12 | resazurin | 7 days | IC50 | 80 µM |
| FC1CCN(C2(CNCc3ccc(-c4ccccc4)o3)COC2)C1 (centres unmarked) | – | 30 µM, 48 h | viability | 46.6% |
| Oc1c(C(c2ccc(F)cc2)N2CCCCC2)ccc2c1CCC2 (centres unmarked) | MTT | 30 µM | inhibition | 28% |
| Fc1ccc2c(CNCC3(N4CCC(F)C4)COC3)c[nH]c2c1 (centres unmarked) | – | 30 µM, 48 h | viability | 97.6% |
| Cn1nnc2c(-c3ccccc3)ncn2c1=O | resazurin | 7 days | IC50 | 9 µM |
| Cc1ccc(C(=O)Nc2ccc(Oc3cc4cnn(C)c4cc3-c3cn[nH]c3)c(F)c2)c(=O)n1-c1ccc(F)cc1 | ATP luminescence | – | IC50 | 0.129 µM |
| COc1cccc2c1C(=O)c1c(O)c3c(c(O)c1C2=O)C[C@@](O)(C(=O)CO)C[C@@H]3O[C@H]1C[C@H](N)[C@H](O)[C@H](C)O1 | WST-1 | 72 h | IC50 | 0.04 µM |
| CC(C)C[C@H](NC(=O)[C@H](Cc1ccccc1)NC(=O)c1cnccn1)B(O)O | ATP luminescence | – | IC50 | 0.02 µM |
| Cn1nnc2c(C(N)=O)ncn2c1=O | MTT | 72 h | IC50 | 596 µM |
| COc1cccc2c1C(=O)c1c(O)c3c(c(O)c1C2=O)C[C@@](O)(C(=O)CO)C[C@@H]3O[C@H]1C[C@H](N)[C@H](O)[C@H](C)O1 | SRB | – | IC50 | 0.1 µM |
| Cc1cc(NC(=O)c2cccc3cc(-c4cccc5[nH]nc(N)c45)ccc23)ccc1F | CCK-8 | 72 h | IC50 | > 20 µM |
| Cn1nnc2c(Cl)ncn2c1=O | resazurin | 7 days | IC50 | 15 µM |
| c1cc2c(cc1CNCC1(N3CCCC3)COC1)OCCO2 | – | 30 µM, 48 h | viability | 95.7% |
| COc1cc(Nc2nccc(-c3cnn4nc(OC)ccc34)n2)cc(C(F)(F)F)c1 | ATP luminescence | – | IC50 | 0.84 µM |
| Cn1nnc2c(C(N)=O)ncn2c1=O | resazurin | 7 days | IC50 | 51 µM |
| c1cc2cc(CNCC3(N4CCCC4)COC3)ccc2[nH]1 | – | 30 µM, 48 h | viability | 98.6% |
